Laboratory results: publication PMC4306506 (Journal of Medicinal Chemistry, 2014)
Positions of bridges follow the written chain, without caps; N, C: chain ends. Residues, ends and D or L forms follow the SMILES beside them.

Columns and labels:
[1] = target: complement C3 (Homo sapiens, UniProt P01024); assay: Complement inhibition across biochemical and functional assays; settings: C3b ELISA, C5b-9 ELISA, hemolytic assay
[2] = Apparent solubility by absorbance at 280 nm; assay type: physicochemical; settings: PBS pH 7.4, absorbance at 280 nm
Summary of the method: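 About 1 mg test peptide in 200 μL PBS pH 7.4; upper reportable limit 5 mg/mL. Vortexed 30 s, centrifuged 13000g for 5 min. Supernatant A280 converted to concentration by Beer–Lambert, using extinction coefficients from each peptide's Trp and Tyr count. Samples kept at 4 °C and re-read at 24 and 48 h. Mean and standard deviation of three readings per sample.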

[3] = phase II, NCT00473928 and NCT01157065; cited from earlier work

Chain of complement C3 (P01024 23-667 limits assumed): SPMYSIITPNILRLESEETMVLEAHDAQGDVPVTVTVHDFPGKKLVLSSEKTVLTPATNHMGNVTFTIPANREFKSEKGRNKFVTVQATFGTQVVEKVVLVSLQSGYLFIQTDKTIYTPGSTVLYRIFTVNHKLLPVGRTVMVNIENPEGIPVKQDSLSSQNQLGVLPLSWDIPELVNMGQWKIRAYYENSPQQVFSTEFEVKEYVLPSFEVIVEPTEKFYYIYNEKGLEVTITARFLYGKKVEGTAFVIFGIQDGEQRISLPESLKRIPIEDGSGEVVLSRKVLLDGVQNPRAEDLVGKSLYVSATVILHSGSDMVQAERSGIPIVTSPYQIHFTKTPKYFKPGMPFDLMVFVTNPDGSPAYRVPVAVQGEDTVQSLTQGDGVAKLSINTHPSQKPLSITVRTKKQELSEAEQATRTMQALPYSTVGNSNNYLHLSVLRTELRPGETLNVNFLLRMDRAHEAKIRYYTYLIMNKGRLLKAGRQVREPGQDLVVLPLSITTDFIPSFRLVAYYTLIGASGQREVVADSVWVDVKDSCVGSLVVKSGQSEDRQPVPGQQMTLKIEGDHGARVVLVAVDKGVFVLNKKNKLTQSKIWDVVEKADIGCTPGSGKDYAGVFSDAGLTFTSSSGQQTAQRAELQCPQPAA
Chain of complement C3 (P01024 672-1663 partner limits assumed): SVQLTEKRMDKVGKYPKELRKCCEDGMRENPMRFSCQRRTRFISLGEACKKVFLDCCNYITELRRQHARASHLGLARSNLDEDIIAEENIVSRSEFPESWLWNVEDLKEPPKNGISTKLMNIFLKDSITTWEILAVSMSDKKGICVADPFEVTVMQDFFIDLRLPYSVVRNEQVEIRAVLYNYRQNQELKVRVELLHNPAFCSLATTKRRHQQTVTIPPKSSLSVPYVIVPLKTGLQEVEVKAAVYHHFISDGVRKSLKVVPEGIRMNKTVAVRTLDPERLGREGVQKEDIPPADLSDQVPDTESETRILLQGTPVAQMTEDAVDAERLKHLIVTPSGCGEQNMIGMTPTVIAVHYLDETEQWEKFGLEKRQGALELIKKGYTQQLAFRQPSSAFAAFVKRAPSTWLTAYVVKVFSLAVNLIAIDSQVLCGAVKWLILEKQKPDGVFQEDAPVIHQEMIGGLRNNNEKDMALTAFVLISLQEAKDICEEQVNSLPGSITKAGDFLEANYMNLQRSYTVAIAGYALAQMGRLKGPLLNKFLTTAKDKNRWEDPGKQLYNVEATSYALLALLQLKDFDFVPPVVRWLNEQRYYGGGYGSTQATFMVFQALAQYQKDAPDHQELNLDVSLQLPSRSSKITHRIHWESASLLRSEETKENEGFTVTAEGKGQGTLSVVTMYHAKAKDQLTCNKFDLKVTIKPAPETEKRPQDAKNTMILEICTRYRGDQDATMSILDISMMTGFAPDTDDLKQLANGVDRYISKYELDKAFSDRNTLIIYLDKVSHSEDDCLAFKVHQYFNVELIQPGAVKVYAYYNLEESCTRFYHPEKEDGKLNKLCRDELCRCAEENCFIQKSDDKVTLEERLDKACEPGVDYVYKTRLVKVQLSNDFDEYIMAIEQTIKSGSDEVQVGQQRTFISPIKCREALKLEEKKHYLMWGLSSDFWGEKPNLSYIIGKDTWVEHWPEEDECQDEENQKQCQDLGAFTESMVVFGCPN

| SMILES | Complement inhibitory activity relative to controls, in words [1] | Solubility, in words [2] | Retinal thickness in AMD patients in comparison to ranibizumab [3] |
| --- | --- | --- | --- |
| CC[C@H](C)[C@H](NC(C)=O)C(=O)N[C@H]1CSSC[C@@H](C(=O)N[C@H](C(N)=O)[C@@H](C)O)NC(=O)[C@H](CCCNC(=N)N)NC(=O)[C@H](Cc2c[nH]cn2)NC(=O)[C@@](C)(CC)NC(=O)CNC(=O)[C@H](Cc2c[nH]c3ccccc23)NC(=O)[C@H](CC(=O)O)NC(=O)[C@H](CCC(N)=O)NC(=O)[C@H](Cc2c[nH]c3ccccc23)NC(=O)[C@H](C(C)C)NC1=O [Peptide 3, Ac- ICV W QDWG{Rea}HRCT-NH2] | inhibitory activity similar to meW4A9 | greatly improved aqueous solubility |  |
| C=CC[C@@]1(C)NC(=O)CNC(=O)[C@H](Cc2c[nH]c3ccccc23)NC(=O)[C@H](CC(=O)O)NC(=O)[C@H](CCC(N)=O)NC(=O)[C@H](Cc2c[nH]c3ccccc23)NC(=O)[C@H](C(C)C)NC(=O)[C@@H](NC(=O)[C@@H](NC(C)=O)[C@@H](C)CC)CSSC[C@@H](C(=O)N[C@H](C(N)=O)[C@@H](C)O)NC(=O)[C@H](CCCNC(=N)N)NC(=O)[C@H](Cc2c[nH]cn2)NC1=O [Peptide 4, Ac- ICV W QDWG{Aal}HRCT-NH2] | inhibitory activity similar to meW4A9 | greatly improved aqueous solubility |  |
| CC[C@H](C)[C@H](NC(C)=O)C(=O)N[C@H]1CSSC[C@@H](C(=O)N[C@H](C(N)=O)[C@@H](C)O)NC(=O)[C@H](CCCNC(=N)N)NC(=O)[C@H](Cc2c[nH]cn2)NC(=O)[C@](C)(CC)NC(=O)CNC(=O)[C@H](Cc2c[nH]c3ccccc23)NC(=O)[C@H](CC(=O)O)NC(=O)[C@H](CCC(N)=O)NC(=O)[C@H](Cc2c[nH]c3ccccc23)NC(=O)[C@H](C(C)C)NC1=O [Peptide 5, Ac- ICV W QDWG{Sea}HRCT-NH2] | inhibitory activity similar to meW4A9 | greatly improved aqueous solubility |  |
| CC(=O)N[C@@H](CC(N)=O)C(=O)N[C@@H](CC(N)=O)C(=O)N[C@@H](CC(C)C)C(=O)N[C@H]1CSSC[C@@H](C(=O)N[C@H](C(N)=O)[C@@H](C)O)NC(=O)[C@H](CCCNC(=N)N)NC(=O)[C@H](Cc2c[nH]cn2)NC(=O)[C@H](C)NC(=O)CNC(=O)[C@H](Cc2c[nH]c3ccccc23)NC(=O)[C@H](CC(=O)O)NC(=O)[C@H](CCC(N)=O)NC(=O)[C@H](Cc2c[nH]c3ccccc23)NC(=O)[C@H](C(C)C)NC1=O [Peptide 7, Ac-NNLCV W QDWG A HRCT-NH2] (Ac-NNLCVWQDWGAHRCT-NH2; disulfide 4-14) | inhibitory activity similar to meW4A9 | greatly improved aqueous solubility |  |
| CC(=O)N[C@@H](CC(N)=O)C(=O)N[C@@H](CCCNC(=N)N)C(=O)N[C@@H](CC(C)C)C(=O)N[C@H]1CSSC[C@@H](C(=O)N[C@H](C(N)=O)[C@@H](C)O)NC(=O)[C@H](CCCNC(=N)N)NC(=O)[C@H](Cc2c[nH]cn2)NC(=O)[C@H](C)NC(=O)CNC(=O)[C@H](Cc2c[nH]c3ccccc23)NC(=O)[C@H](CC(=O)O)NC(=O)[C@H](CCC(N)=O)NC(=O)[C@H](Cc2c[nH]c3ccccc23)NC(=O)[C@H](C(C)C)NC1=O [Peptide 8, Ac-NRLCV W QDWG A HRCT-NH2] (Ac-NRLCVWQDWGAHRCT-NH2; disulfide 4-14) | inhibitory activity similar to meW4A9 | greatly improved aqueous solubility |  |
| CC[C@H](C)[C@H](NC(=O)[C@H](CO)NC(=O)[C@H](CCCNC(=N)N)NC(C)=O)C(=O)N[C@H]1CSSC[C@@H](C(=O)N[C@H](C(N)=O)[C@@H](C)O)NC(=O)[C@H](CCCNC(=N)N)NC(=O)[C@H](Cc2c[nH]cn2)NC(=O)[C@H](C)NC(=O)CNC(=O)[C@H](Cc2c[nH]c3ccccc23)NC(=O)[C@H](CC(=O)O)NC(=O)[C@H](CCC(N)=O)NC(=O)[C@H](Cc2c[nH]c3ccccc23)NC(=O)[C@H](C(C)C)NC1=O [Peptide 9, Ac-RSICV W QDWG A HRCT-NH2] | inhibitory activity similar to meW4A9 | greatly improved aqueous solubility |  |
| CC[C@H](C)[C@H](NC(C)=O)C(=O)N[C@H]1CSSC[C@@H](C(=O)N[C@H](C(N)=O)[C@@H](C)O)NC(=O)[C@H](CCCNC(=N)N)NC(=O)[C@H](Cc2c[nH]cn2)NC(=O)[C@H](C)NC(=O)CNC(=O)[C@H](Cc2c[nH]c3ccccc23)NC(=O)[C@H](CC(=O)O)NC(=O)[C@H](CCC(N)=O)NC(=O)[C@H](Cc2cn(C)c3ccccc23)NC(=O)[C@H](C(C)C)NC1=O [meW4A9, Ac- ICV{meW}QDWG A HRCT-NH2] |  |  | did not yield reduced retinal thickness |
